Source: article PMC10091778 (Drug Development Research, 2022)
pIC50: −log10 of the molar value.

Columns and labels:
[1] = tested on: 4T1 murine triple negative breast cancer cells; assay: Resazurin cell viability assay on 4T1 cells; type: cell-based; conditions: Mus musculus, 4T1, 72 h, read-out: IC50 4T1
Summary of the method: (§1)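 Cells were seeded in 96-well plates (4T1 10,000, A549 10,000, HL-60 20,000 per well), with adherent lines settling overnight. Test compound came from a 10 mM DMSO stock, serially diluted in medium to 1.56–50 µM (some 39 nM–12.5 µM), for 72 h; three biological replicates. Resazurin (0.15 mg/ml stock, 20 µl per 100 µl) ran 2 h at 37 °C, read at 530/580 nm. Viability was set against untreated and blank wells; IC50 from curves.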

[2] = tested on: HL‐60 human acute promyelocytic leukemia cells; assay: Resazurin cell viability assay on HL-60 cells; type: cell-based; conditions: HL-60, 72 h, read-out: IC50 HL‐60
Summary of the method: as §1

[3] = tested on: 4T1, A549, and HL‐60 cells; type: cell-based; conditions: resazurin assay, 72 h, up to 50 µM, three cancer cell lines
Summary of the method: as §1

HL‐60 cells [4] = assay: Annexin V / propidium iodide flow cytometry; type: cell-based, human; conditions: 6 µM, 24 h; for Early apoptotic cells (AnnV+/PI−) / Late apoptotic cells (AnnV+/PI+) / Living cells (AnnV−/PI−) / Necrotic cells (AnnV−/PI+): mean ± SD; for Early apoptotic cells (AnnV+/PI−): untreated 1.9 ± 0.5%; for Late apoptotic cells (AnnV+/PI+): untreated 9.5 ± 2.7%; for Living cells (AnnV−/PI−): untreated 85 ± 3.9%; for Necrotic cells (AnnV−/PI+): untreated 3.6 ± 1.6%
Summary of the method: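 HL-60 cells (100,000) were treated for 24 h at 1, 3 or 6 µM, then resuspended in Annexin V binding buffer (0.01 M HEPES, 0.14 M NaCl, 2.5 mM CaCl2). Annexin V-Alexa 488 was added for 15 min in the dark at room temperature, then PI (10 µg/ml). Quadrant percentages were taken by flow cytometry; three biological replicates, mean ± SD; two-tailed t test against untreated.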

HL‐60 cells [5] = assay: Sub-G1 DNA fragmentation analysis by flow cytometry; type: cell-based, human; conditions: 6 µM, 72 h; mean ± SD; untreated 11.7 ± 1.2%
HL‐60 cells [6] = assay: Cell cycle analysis by flow cytometry; type: cell-based, human; conditions: 72 h; for Cells in G2/M phase: untreated 17.3 ± 1.7%
HL‐60 cells [7] = assay: Mitochondrial membrane depolarization by JC-1 staining; type: cell-based, human; conditions: 16 h, untreated 7.6 ± 0.6%; for Cells with green JC‐1 accumulation (depolarized MMP): 3 µM; for Cells with green JC‐1 monomers (depolarized MMP): 6 µM
[8] = tested on: colorectal cancer cell line HCT‐116; conditions: read-out: IC50 HCT‐116; antiproliferative; ref Han et al., 2022; cited from earlier work

Nc1nc(-c2cccc(NC(=O)c3cc4cc(F)ccc4[nH]3)c2)c(C(=O)c2ccccc2)[nH]1 [Compound 23, N‐(3‐(2‐amino‐5‐benzoyl‐1H‐imidazol‐4‐yl)phenyl)‐5‐fluoro‐1H‐indole‐2‐carboxamide]
pIC50 [1]: 5.04
pIC50 [2]: 5.28
Cytotoxic / antiproliferative activity in words [3]: hampered the viability of all three tested cell lines
Early apoptotic cells (AnnV+/PI−) (HL‐60 cells [4]): 3.2 ± 0.7%
Late apoptotic cells (AnnV+/PI+) (HL‐60 cells [4]): 15.5 ± 3.9%
Living cells (AnnV−/PI−) (HL‐60 cells [4]): 76.8 ± 3.5%
DNA fragmentation (sub‐G1 population) of HL‐60 cells (HL‐60 cells [5]): 22.9 ± 1.2%
Cells in G2/M phase (HL‐60 cells [6]; 3 µM): 22.4 ± 1.6%
Cells in G2/M phase (HL‐60 cells [6]; 6 µM): 39.2 ± 3.1%
Effect on cell cycle distribution, in words (HL‐60 cells [6]): significantly disturbed cell cycle distribution
Cells with green JC‐1 accumulation (depolarized MMP) (HL‐60 cells [7]): 9.1 ± 0.2%
Cells with green JC‐1 monomers (depolarized MMP) (HL‐60 cells [7]): 13.4 ± 0.8%

Nc1nc(-c2cccc(NC(=O)c3cc(Br)c[nH]3)c2)c(C(=O)c2ccccc2)[nH]1 [Compound 21, N‐(3‐(2‐amino‐5‐benzoyl‐1H‐imidazol‐4‐yl)phenyl)‐4‐bromo‐1H‐pyrrole‐2‐carboxamide]
Cytotoxic / antiproliferative activity in words [3]: completely inactive

CCOC(=O)c1[nH]c(N)nc1-c1cccc(NC(=O)c2cc3ccccc3[nH]2)c1 [Compound 16, Ethyl 4‐(3‐(1H‐indole‐2‐carboxamido)phenyl)−2‐amino‐1H‐imidazole‐5‐carboxylate]
pIC50 [1]: 4.71
pIC50 [2]: 4.84

COc1ccc2[nH]c(C(=O)Nc3cccc(-c4nc(N)[nH]c4C(=O)c4ccccc4)c3)cc2c1 [Compound 27, N‐(3‐(2‐amino‐5‐benzoyl‐1H‐imidazol‐4‐yl)phenyl)‐5‐methoxy‐1H‐indole‐2‐carboxamide]
pIC50 [1]: 4.93
pIC50 [2]: 5.51
Cytotoxic / antiproliferative activity in words [3]: hampered the viability of all three tested cell lines
Early apoptotic cells (AnnV+/PI−) (HL‐60 cells [4]): 16.1 ± 0.6%
Necrotic cells (AnnV−/PI+) (HL‐60 cells [4]): 2.5 ± 0.3%
Late apoptotic cells (AnnV+/PI+) (HL‐60 cells [4]): 50.7 ± 0.9%
Living cells (AnnV−/PI−) (HL‐60 cells [4]): 30.5 ± 0.7%
DNA fragmentation (sub‐G1 population) of HL‐60 cells (HL‐60 cells [5]): 53.8 ± 7.3%
Cells with green JC‐1 accumulation (depolarized MMP) (HL‐60 cells [7]): 13.3 ± 1.1%
Cells with green JC‐1 monomers (depolarized MMP) (HL‐60 cells [7]): 42.4 ± 0.8%

CC(=O)c1[nH]c(N)nc1-c1cccc(NC(=O)c2cc3cc(F)ccc3[nH]2)c1 [Compound 30, N‐(3‐(5‐acetyl‐2‐amino‐1H‐imidazol‐4‐yl)phenyl)‐5‐fluoro‐1H‐indole‐2‐carboxamide]
pIC50 [1]: 4.60
pIC50 [2]: 4.60

CCOC(=O)c1[nH]c(N)nc1-c1cccc(NC(=O)c2cc3cc(OC)ccc3[nH]2)c1 [Compound 24, Ethyl 2‐amino‐4‐(3‐(5‐methoxy‐1H‐indole‐2‐carboxamido)phenyl)‐1H‐imidazole‐5‐carboxylate]
pIC50 [1]: 4.90
pIC50 [2]: 5.12
Cytotoxic / antiproliferative activity in words [3]: low antiproliferative activity

CCOC(=O)c1[nH]c(N)nc1-c1cccc(NC(=O)c2ccc3cccc(O)c3n2)c1 [Compound 17, Ethyl 2‐amino‐4‐(3‐(8‐hydroxyquinoline‐2‐carboxamido)phenyl)−1H‐imidazole‐5‐carboxylate]
pIC50 [1]: 4.77
pIC50 [2]: 5.24
Cytotoxic / antiproliferative activity in words [3]: low antiproliferative activity

Nc1nc(-c2cccc(NC(=O)c3ccc4ccccc4n3)c2)c(C(=O)c2ccccc2)[nH]1 [Compound 19, N‐(3‐(2‐amino‐5‐benzoyl‐1H‐imidazol‐4‐yl)phenyl)quinoline‐2‐carboxamide]
Cytotoxic / antiproliferative activity in words [3]: completely inactive

Nc1nc(-c2ccc(NC(=O)c3cc4cc(Br)ccc4[nH]3)cc2)c(C(=O)c2ccccc2)[nH]1 [Compound 35, N‐(4‐(2‐amino‐5‐benzoyl‐1H‐imidazol‐4‐yl)phenyl)‐5‐bromo‐1H‐indole‐2‐carboxamide]
pIC50 [1]: 4.96
pIC50 [2]: 5.17
Cytotoxic / antiproliferative activity in words [3]: hampered the viability of all three tested cell lines
AnnexinV translocation, in words (HL‐60 cells [4]): did not influenced AnnexinV translocation significantly
Cells in G2/M phase (HL‐60 cells [6]; 1 µM): 20.8 ± 0.4%
Effect on cell cycle distribution, in words (HL‐60 cells [6]): significantly disturbed cell cycle distribution

Hemimycalin D
pIC50 [8]: 4.77

Nc1nc(-c2cc(Cl)cc(NC(=O)c3cc4cc(Br)ccc4[nH]3)c2)c(C(=O)c2ccccc2)[nH]1 [Compound 33, N‐(3‐(2‐amino‐5‐benzoyl‐1H‐imidazol‐4‐yl)‐5‐chlorophenyl)‐5‐bromo‐1H‐indole‐2‐carboxamide]
pIC50 [1]: 4.94
pIC50 [2]: 5.19
Cytotoxic / antiproliferative activity in words [3]: hampered the viability of all three tested cell lines
Late apoptotic cells (AnnV+/PI+) (HL‐60 cells [4]): 15.6 ± 1.8%
Living cells (AnnV−/PI−) (HL‐60 cells [4]): 79.1 ± 1.9%
Cells in G0/G1 phase (HL‐60 cells [6]; 6 µM, control 64.3 ± 1.9%): 74.1 ± 1.4%
Concentrations at which arrest in G0/G1 phase occurred (HL‐60 cells [6]): 3 to 6 µM
Effect on cell cycle distribution, in words (HL‐60 cells [6]): significantly disturbed cell cycle distribution

Nc1nc(-c2cccc(NC(=O)c3cc4ccccc4[nH]3)c2)c(C(=O)c2ccccc2)[nH]1 [Compound 25, N‐(3‐(2‐amino‐5‐benzoyl‐1H‐imidazol‐4‐yl)phenyl)‐1H‐indole‐2‐carboxamide]
pIC50 [2]: 5.20
Cytotoxic / antiproliferative activity in words [3]: low antiproliferative activity

Hemimycalin C
pIC50 [8]: 4.73

Nc1nc(-c2cccc(NC(=O)c3ccc4cccc(O)c4n3)c2)c(C(=O)c2ccccc2)[nH]1 [Compound 18, N‐(3‐(2‐amino‐5‐benzoyl‐1H‐imidazol‐4‐yl)phenyl)−8‐hydroxyquinoline‐2‐carboxamide]
pIC50 [1]: 4.86
pIC50 [2]: 5.05
Cytotoxic / antiproliferative activity in words [3]: low antiproliferative activity

Cc1ccc(NC(=O)c2cc3cc(Br)ccc3[nH]2)cc1-c1nc(N)[nH]c1C(=O)c1ccccc1 [Compound 34, N‐(3‐(2‐amino‐5‐benzoyl‐1H‐imidazol‐4‐yl)‐4‐methylphenyl)‐5‐bromo‐1H‐indole‐2‐carboxamide]
pIC50 [1]: 4.57
pIC50 [2]: 4.61

CCOC(=O)c1[nH]c(N)nc1-c1cccc(NC(=O)c2cc3cc(F)ccc3[nH]2)c1 [Compound 31, Ethyl 2‐amino‐4‐(3‐(5‐fluoro‐1H‐indole‐2‐carboxamido)phenyl)‐1H‐imidazole‐5‐carboxylate]
pIC50 [1]: 4.84
pIC50 [2]: 5.00

Hemimycalin E
pIC50 [8]: 5.07

Nc1nc(-c2cccc(NC(=O)c3cc4cc(Br)ccc4[nH]3)c2)c(C(=O)c2ccccc2)[nH]1 [Compound 28, N‐(3‐(2‐amino‐5‐benzoyl‐1H‐imidazol‐4‐yl)phenyl)‐5‐bromo‐1H‐indole‐2‐carboxamide]
pIC50 [1]: 4.89
pIC50 [2]: 5.54
Cytotoxic / antiproliferative activity in words [3]: hampered the viability of all three tested cell lines
Early apoptotic cells (AnnV+/PI−) (HL‐60 cells [4]): 23.4 ± 1%
Necrotic cells (AnnV−/PI+) (HL‐60 cells [4]): 2.1 ± 0.4%
Late apoptotic cells (AnnV+/PI+) (HL‐60 cells [4]): 43.4 ± 1.2%
Living cells (AnnV−/PI−) (HL‐60 cells [4]): 31.1 ± 0.8%
DNA fragmentation (sub‐G1 population) of HL‐60 cells (HL‐60 cells [5]): 56.5 ± 2.8%
Cells in G2/M phase (HL‐60 cells [6]; 3 µM): 21.0 ± 0.5%
Effect on cell cycle distribution, in words (HL‐60 cells [6]): significantly disturbed cell cycle distribution
Cells with green JC‐1 accumulation (depolarized MMP) (HL‐60 cells [7]): 10.4 ± 0.2%
Cells with green JC‐1 monomers (depolarized MMP) (HL‐60 cells [7]): 50.3 ± 0.7%

Nc1nc(-c2cccc(NC(=O)c3ccccn3)c2)c(C(=O)c2ccccc2)[nH]1 [Compound 20, N‐(3‐(2‐amino‐5‐benzoyl‐1H‐imidazol‐4‐yl)phenyl)picolinamide]
pIC50 [1]: 4.51
pIC50 [2]: 4.61

Nc1nc(-c2cc(NC(=O)c3cc4cc(Br)ccc4[nH]3)ccc2Cl)c(C(=O)c2ccccc2)[nH]1 [Compound 32, N‐(3‐(2‐amino‐5‐benzoyl‐1H‐imidazol‐4‐yl)‐4‐chlorophenyl)‐5‐bromo‐1H‐indole‐2‐carboxamide]
pIC50 [1]: 4.91
pIC50 [2]: 5.11
Cytotoxic / antiproliferative activity in words [3]: hampered the viability of all three tested cell lines
Late apoptotic cells (AnnV+/PI+) (HL‐60 cells [4]): 11.7 ± 2.6%
Living cells (AnnV−/PI−) (HL‐60 cells [4]): 78.9 ± 1.6%
Concentrations at which arrest in G0/G1 phase occurred (HL‐60 cells [6]): 1 to 6 µM
Effect on cell cycle distribution, in words (HL‐60 cells [6]): significantly disturbed cell cycle distribution

Nc1nc(-c2cccc(NC(=O)c3ccc[nH]3)c2)c(C(=O)c2ccccc2)[nH]1 [Compound 22, N‐(3‐(2‐amino‐5‐benzoyl‐1H‐imidazol‐4‐yl)phenyl)‐1H‐pyrrole‐2‐carboxamide]
pIC50 [2]: 5.16
Cytotoxic / antiproliferative activity in words [3]: low antiproliferative activity

COc1ccc2[nH]c(C(=O)Nc3cccc(-c4nc(N)[nH]c4C(C)=O)c3)cc2c1 [Compound 26, N‐(3‐(5‐acetyl‐2‐amino‐1H‐imidazol‐4‐yl)phenyl)‐5‐methoxy‐1H‐indole‐2‐carboxamide]
pIC50 [1]: 4.46
pIC50 [2]: 4.61
